Experimental data published in ChEMBL document CHEMBL3286282, “Synthesis and antiproliferative activity of novobiocin analogues as potential hsp90 inhibitors” (Eur J Med Chem, 2014).
Blank lines part the entries; values can stand above or below the compound they belong to. Activity calls are given as the source filed them. No cut-off for these calls is given here.

Columns and labels:
MCF7 [1] = test: Antiproliferative activity against ER-positive human MCF7 cells assessed as cell viability at 0.1 mM after 72 hrs by MTT assay; type: functional; settings: MCF7, 72 h, read-out: Activity
How it was run: (§1)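 MCF-7 (ER-positive) cells in DMEM with 2 mM L-glutamine, penicillin/streptomycin and 10% charcoal-treated FCS, seeded at 2500-5000 cells/well. Drugs added 24 h later in serial dilutions from 10 mM DMSO stocks, then exposed 72 h. MTT (500 µg/mL) for 3 h at 37 °C, formazan dissolved in DMSO, A570 read minus A650. Sextuplicates, three experiments.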

[2] = Retardation factor of the compound using CH2Cl2/c-hexane at ratio of 9:1 as solvent system; type: physicochemical
[3] = target: Heat shock protein HSP 90-beta (Homo sapiens) (UniProt P08238); test: Inhibition of HSP90 in human MCF7 cells assessed as ER-alpha degradation at 100 uM after 24 hrs by western blot analysis in presence of proteasome inhibitor MG132; type: cell-based
How it was run: (§2)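 MCF-7 cells grown to 50% confluence, exposed to 100 µM for 24 h with or without MG132 (5 µM). Lysed in Tris-HCl pH 7.5/NaCl/EGTA/Triton X-100 buffer with phosphatase and protease inhibitors. 20 µg protein run on SDS-PAGE. ERα probed with D12 monoclonal antibody (1 µg/mL, overnight 4 °C), detected by biotin/avidin-peroxidase. Nonspecific band used as loading control; DMSO as vehicle.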

[4] = target: Heat shock protein HSP 90-beta (Homo sapiens) (UniProt P08238); test: Inhibition of HSP90 in human MCF7 cells assessed as ER-alpha degradation at 100 uM after 24 hrs by western blot analysis; type: cell-based; how it was run: as §2
[5] = Retardation factor of the compound using CH2Cl2/MeOH at ratio of 9:1 as solvent system; type: physicochemical
[6] = Retardation factor of the compound using CH2Cl2 as solvent system; type: physicochemical
MCF7 [7] = test: Growth inhibition of ER-positive human MCF7 cells after 72 hrs by MTT assay; type: functional; settings: MCF7, 72 h; how it was run: as §1
[8] = Retardation factor of the compound using Et2O as solvent system; type: physicochemical
[9] = Retardation factor of the compound using CH2Cl2/AcOEt at ratio of 95:5 as solvent system; type: physicochemical
[10] = Retardation factor of the compound using c-hexane/AcOEt at ratio of 6:4 as solvent system; type: physicochemical
[11] = Retardation factor of the compound using c-hexane/AcOEt at ratio of 8:2 as solvent system; type: physicochemical

Sequence of Heat shock protein HSP 90-beta (Homo sapiens) (P08238 whole entry): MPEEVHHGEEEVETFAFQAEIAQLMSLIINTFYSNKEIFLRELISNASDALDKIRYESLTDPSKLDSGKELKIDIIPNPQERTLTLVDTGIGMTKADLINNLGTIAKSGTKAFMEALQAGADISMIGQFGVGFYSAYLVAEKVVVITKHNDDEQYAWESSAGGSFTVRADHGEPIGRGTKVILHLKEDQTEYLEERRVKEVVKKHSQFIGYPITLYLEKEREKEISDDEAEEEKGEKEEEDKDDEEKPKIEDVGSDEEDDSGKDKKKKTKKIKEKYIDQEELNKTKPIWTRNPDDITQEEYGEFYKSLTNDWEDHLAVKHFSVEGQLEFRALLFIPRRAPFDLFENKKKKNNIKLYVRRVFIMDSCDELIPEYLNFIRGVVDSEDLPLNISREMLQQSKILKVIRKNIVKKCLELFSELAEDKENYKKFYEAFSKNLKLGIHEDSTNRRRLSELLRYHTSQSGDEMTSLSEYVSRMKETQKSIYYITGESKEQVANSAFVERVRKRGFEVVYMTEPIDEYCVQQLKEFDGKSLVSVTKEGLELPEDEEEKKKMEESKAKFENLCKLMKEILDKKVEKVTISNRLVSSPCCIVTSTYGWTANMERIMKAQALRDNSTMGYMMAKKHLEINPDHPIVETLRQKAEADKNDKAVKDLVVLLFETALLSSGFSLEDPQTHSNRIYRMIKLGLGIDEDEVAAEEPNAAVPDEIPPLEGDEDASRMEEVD

Structure (SMILES): COc1c(C#CCN(C)C)cc2c(OS(=O)(=O)c3ccc(C)cc3)c(NC(=O)c3ccc4c(c3)CCC(C)(C)O4)c(=O)oc2c1C
- viability at 100 µM (MCF7 [1]): 96%
- Rf [5]: 0.22

Structure (SMILES): Cc1c(O)ccc2c(OS(=O)(=O)c3ccc4ccccc4c3)c(NC(=O)c3ccc4c(c3)CCC(C)(C)O4)c(=O)oc12
- GI50 (MCF7 [7]): 67 µM
- viability at 100 µM (MCF7 [1]): 33%
- Rf [8]: 0.3
- ER-alpha degradation (active/inactive) [4]: Active

Structure (SMILES): C#Cc1cc2c(OS(=O)(=O)c3ccc(C)cc3)c(NC(=O)c3ccc4c(c3)CCC(C)(C)O4)c(=O)oc2c(C)c1OC
- viability at 100 µM (MCF7 [1]): 82%
- Rf [9]: 0.5

Structure (SMILES): COc1c(Br)cc2c(OC)c(NC(=O)c3ccc4c(c3)CCC(C)(C)O4)c(=O)oc2c1C
- Rf [11]: 0.19
- viability at 100 µM (MCF7 [1]): 90%
- Rf [9]: 0.59

More lines, main results first:

- Rf [2]: 0.1
Structure (SMILES): COc1c(C#Cc2ccccc2)cc2c(OS(=O)(=O)c3ccc(C)cc3)c(NC(=O)c3ccc4c(c3)CCC(C)(C)O4)c(=O)oc2c1C
- viability at 100 µM (MCF7 [1]): 90%

- inhibition [3]: inactive
- ER-alpha degradation (active/inactive) [4]: Active
Structure (SMILES): Cc1ccc(S(=O)(=O)Oc2c(NC(=O)c3ccc4c(c3)CCC(C)(C)O4)c(=O)oc3c(C)c(O)ccc23)cc1

- Rf [6]: 0.2
Structure (SMILES): COc1ccc(C#Cc2cc3c(OS(=O)(=O)c4ccc(C)cc4)c(NC(=O)c4ccc5c(c4)CCC(C)(C)O5)c(=O)oc3c(C)c2OC)cc1
- viability at 100 µM (MCF7 [1]): 89%

- GI50 (MCF7 [7]): 260 µM
Structure (SMILES): CO[C@@H]1[C@@H](OC(N)=O)[C@@H](O)[C@H](Oc2ccc3c(O)c(NC(=O)c4ccc(O)c(CC=C(C)C)c4)c(=O)oc3c2C)OC1(C)C [NOVOBIOCIN]

- Rf [10]: 0.14
Structure (SMILES): Cc1c(O)ccc2c(OS(C)(=O)=O)c(NC(=O)c3ccc4c(c3)CCC(C)(C)O4)c(=O)oc12
- viability at 100 µM (MCF7 [1]): 61%
